Sampled rows, rich in hits. Any-hit rate of the full collection: about 2.2%.
MT stabilize HCS – microtubule stabilization, imaging screen; 200,000 tested, 0.83% active; HeLa tubulin immunostaining HCS, 24 h; share of cells brighter than vehicle mean+2SD; % tubulin-high responders, % at 10 µM;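 active = plate Z-score above 3 for both tubulin-high and condensed-nucleus cell shares, with cell loss under 80%, at 10 µM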;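 also: anti alpha tubulin signal scored within the nucleus-defined area of each cell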
APP transl inh – APP translation inhibition; SH-SY5Y APP 5'UTR-luciferase reporter, luminescence; inhibition, % at 2 µM; 190,000 tested, 0.82% active;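 active = inhibition above a set limit, derived from the sample mean plus 3 SD, cut at about 45% in these data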
Ba/F3 V617F tox – lowers viability of Ba/F3 cells expressing EpoR and JAK2V617F | ATP luminescence | inhibition, % at 5.6 µM | 220,000 tested, 1.1% active;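 active = inhibition above the campaign mean plus 3 SD over all tested compounds, cut at about 24% in these data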;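 also: cytokine-independent growth of Ba/F3 cells driven by EpoR plus mutant JAK2; 0% = DMSO-treated cells and 100% = JAK inhibitor I control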
b-catenin transl – modulators of beta-catenin nuclear translocation | nuclear translocation activity, % at 5 µM | HeLa beta-catenin nuclear translocation, immunofluorescence imaging | 190,000 tested, 0.3% active;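 active = nuclear translocation activity above 50% at 5 µM, with a well cell count of 50 or more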;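 also: per-cell ratio of nuclear to cytoplasmic median beta-catenin stain intensity; plate controls were DMSO negative control for no effect and GSK-3 inhibitor IX positive control for full effect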
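Signal – beta-catenin immunofluorescence imaging with DAPI · Test system – human HeLa cell line · Dosing – 5 µM primary single dose, 0.1% DMSO, 0.02–20 µM confirmation series · Measure – % activation, nuclear-to-cytoplasmic median beta-catenin signal ratio per cell · Incubation – 24 h compound exposure at 37°C, 5% CO2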
IEC-6 cytotox – IEC-6 cytotoxicity, counter-screen for KLF5 inhibitors; luminescence viability; inhibition, % at 5 µM; 290,000 tested, 0.78% active; in the data active = inhibition above about 22%;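 also: 0% = plate median of test compound wells and 100% = cytotoxic reference compound wells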
BaF3 tox – reduces parental Ba/F3 cell viability, JAK2V617F counter-screen. CellTiter-Glo ATP luminescence. inhibition, % at 5.6 µM. 220,000 tested, 1.1% active. AID 1486;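 active = inhibition above a per-campaign cutoff, the mean inhibition of all tested compounds plus 3 SD, cut at about 27% in these data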;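 also: 0% = DMSO wells and 100% = JAK Inhibitor I control wells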
BaF3 parental 2 – counter-screen for JAK2V617F inhibitors: parental Ba/F3 viability inhibitors. shares compounds with Ba/F3 V617F tox. 580 tested, 31% active. CellTiter-Glo luminescence; cells kept alive by added IL-3. inhibition, % at 5.6 µM. AID 1520;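 active = cell growth inhibition above the hit limit set in the earlier mutant JAK2 cell screen, cut at about 27% in these data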;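 also: plate controls were DMSO-treated cells for no effect and JAK Inhibitor I control wells for full effect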
JAK2V617F confrm – confirmation: loss of viability in JAK2V617F-dependent Ba/F3 cells. shares compounds with Ba/F3 V617F tox. Ba/F3 EpoR-JAK2V617F viability, CellTiter-Glo luminescence. AID 1521. 580 tested, 66% active. inhibition, % at 5.6 µM;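 active = mean inhibition above the hit cutoff derived in the earlier primary screen, cut at about 25% in these data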;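 also: 0% = DMSO-treated cells and 100% = JAK inhibitor I control wells; higher means lower luminescence from reduced cell ATP and viability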
Starred values were filed as active, the others as inactive; . = no result given.

SMILES	MT stabilize HCS	APP transl inh	Ba/F3 V617F tox	b-catenin transl	IEC-6 cytotox	BaF3 tox	BaF3 parental 2	JAK2V617F confrm
CCOC(=O)C1(Cc2ccccc2C(F)(F)F)CCN(C2CCN(C(C)C)CC2)CC1	1.6	9.0	73.2*	-0.7	17.2	15.9	13.6	42.3*
Cc1nnsc1C(=O)N/N=C/c1ccccc1	4.9	5.2	-4.4	-1.0	6.3	4.1	.	.
O=[N+]([O-])c1cc(S(=O)(=O)NCCN2CCOCC2)ccc1Sc1nnnn1-c1ccccc1	3.9	4.0	45.8*	1.2	2.0	18.9	26.9*	95.8*
COc1cc(/C=C2\SC(=S)N(Nc3ccccc3)C2=O)ccc1O	8.6	-34.4	-2.1	1.2	11.6	3.7	.	.
CCCCCCN(C(=O)CCl)c1ccccc1	.	.	49.3*	2.4	-6.4	-0.1	0.8	62.7*
CC1CCCN(CCCNC(=O)c2cc3c(Cl)nc4ccccc4c3s2)C1 (centres undefined)	4.9	10.2	63.1*	0.7	12.7	17.8	1.8	84.6*
C=CCNC(=O)/C(C#N)=C\c1cc(Cl)c(O)c(OCC)c1	3.7	-12.2	4.8	5.5	1.0	5.6	.	.
O=C(NNC(=S)Nc1ccc(Cl)c(Cl)c1)c1ccccn1	6.5	30.9	31.6*	4.7	6.5	4.2	51.0*	47.2*
Cc1ccc2c(C)c(C(=O)N(Cc3ccccc3)C3CCS(=O)(=O)C3)oc2c1 (centres undefined)	.	.	.	.	4.9	.	.	.
NC1=NC2(CCCCC2)N(c2ccc(F)cc2)C(N)=N1	3.6	4.1	23.5*	-1.2	-5.2	11.1	-4.1	32.7*
CSc1cccc(NC(=O)CCS(=O)(=O)c2cccc3nonc23)c1	.	.	.	.	8.9	.	.	.
CCC(C)[C@@H](NC(=O)OC(C)(C)C)c1nnc(S(=O)(=O)Cc2cccc(C)c2)o1 (some centres undefined)	5.0	20.8	25.9*	-3.9	6.7	13.7	11.5	65.8*
CNC(=S)N1N=C(c2ccc(C)cc2)CC1c1ccc(OC)cc1 (centres undefined)	1.3	-3.0	-0.9	-1.6	-3.7	9.0	.	.
c1ccc(-c2nc(-c3ccccn3)no2)cc1	3.1	-63.7	25.3*	-0.6	18.0	24.5	29.1*	12.4
COc1ccccc1C(C[N+](=O)[O-])c1c(N)n(C)c(=O)n(C)c1=O (centres undefined)	.	.	37.1*	0.4	3.3	4.5	-0.7	96.1*
COc1ccc(OC)c(NS(=O)(=O)c2ccc(Cl)s2)c1	13.4	-0.1	-1.5	-2.2	0.0	2.7	.	.
COc1ccc(CNc2nc3ccccc3n2CCN2CCCCC2)cc1	2.6	-28.9	0.0	-2.7	8.0	-0.5	.	.
CCOc1ccc(C(C)=O)cc1COC(=O)CCc1cc(OC)c(OC)c(OC)c1	.	.	.	.	-4.7	.	.	.
Cc1c(C#N)c(NC(=O)CCl)n(Cc2ccc(F)cc2)c1C	6.0	-11.9	15.6	-0.7	5.7	-1.3	.	.
CN(C)/C=C(/C(=O)c1ccccc1)n1cncn1	5.5	-1.9	0.2	0.0	-0.3	2.6	.	.
COc1ccc(C2c3ccc4ccccc4c3Oc3ncn(CCCO)c(=N)c32)cc1OC (centres undefined)	.	.	81.3*	44.5	5.7	0.8	0.1	8.2
Cc1cc(C)cc(NC(=O)CSc2nnc(CN3CCOCC3)n2C)c1	4.1	1.0	94.6*	-2.0	-1.7	1.9	-6.6	-5.6
COc1ccc(Nc2nc(N3CCCC3)nc3ccccc23)c(OC)c1	2.6	35.6	46.9*	.	9.5	17.8	5.7	10.9
Cc1cc(C(=O)COC(=O)c2ccccc2Br)c(C)n1CC1CCCO1 (centres undefined)	.	.	3.7	-0.8	3.2	-13.8	.	.
CCCC(=O)N(C1CC(C)C(C#N)(C#N)C1(C#N)C#N)N(C)C (centres undefined)	.	.	45.9*	-1.1	8.8	-2.4	-1.2	61.5*
SMILES	MT stabilize HCS	APP transl inh	Ba/F3 V617F tox	b-catenin transl	IEC-6 cytotox	BaF3 tox	BaF3 parental 2	JAK2V617F confrm
Cc1ccnc(Nc2nc(-c3ccc(O)cc3O)cs2)c1	.	.	.	.	9.2	.	.	.
O=C(O)CSc1cc(NS(=O)(=O)c2cccc([N+](=O)[O-])c2)c2ccccc2c1O	.	.	3.7	-1.6	16.0	-0.1	.	.
Cc1ccc(Cl)cc1N1CCN(CC(=O)NC2CCCc3ccccc32)CC1 (centres undefined)	4.1	-8.4	58.5*	5.4	3.6	3.6	-1.1	6.1
Cc1c(C#N)c(NC(=O)CCl)n(Cc2ccccc2)c1C	10.8*	10.0	30.8*	2.9	2.8	2.1	48.5*	98.3*
Nc1c(C(=O)OCC2CCCO2)c2nc3ccccc3nc2n1-c1ccc2c(c1)OCCO2 (centres undefined)	3.0	-6.8	95.8*	5.0	-7.7	2.4	-5.2	-9.7
COc1ccc(N(C(=O)c2cccnc2)S(=O)(=O)c2cc(OC)ccc2OC)cc1	.	.	.	.	1.4	.	.	.
Cc1ccccc1CS(=O)(=O)c1nnc([C@H](Cc2ccccc2)NC(=O)OC(C)(C)C)o1	1.1	69.9*	37.3*	.	4.4	1.8	1.7	95.0*
CCCc1ccc(C(=O)NNc2ccc(F)cc2)cc1	.	.	93.2*	5.1	-1.3	0.6	5.4	5.4
COc1cc2c(cc1OC)-c1cc(N3CCCc4ccccc43)nc(=O)n1CC2	4.4	11.6	30.5*	-2.8	-1.9	14.9	14.6	61.1*
Cc1nc([N+](=O)[O-])c(Sc2nc3ccc([N+](=O)[O-])cc3[nH]2)n1Cc1ccccc1	5.6	-3.8	-0.3	-2.6	15.6	1.0	.	.
CC(C)(C)c1ccc(OCc2ccc(C(=O)N/N=C/c3ccc(O)c(O)c3)cc2)cc1	3.7	16.5	100.8*	-1.5	3.7	2.5	81.0*	99.3*
CCN1/C(=C2\SC(=S)N(Cc3ccccc3)C2=O)Sc2ccccc21	8.8	27.6	0.5	0.5	-0.8	6.8	.	.
COc1cccc(/C=N/NC(=O)c2c(C)nc3ccc(Br)cn23)c1O	3.3	61.1*	24.4*	-0.2	6.2	6.7	62.1*	65.6*
